Published values collected from several papers.
Lines come from different studies, so protocols differ.
TYMS: Thymidylate synthase (TYMS, Homo sapiens, UniProt P04818)
DHODH: Dihydroorotate dehydrogenase (quinone), mitochondrial (DHODH, Homo sapiens, UniProt Q02127)
PSMB8: Proteasome subunit beta type-8 (PSMB8, Homo sapiens, UniProt P28062)
DYRK1B: Dual specificity tyrosine-phosphorylation-regulated kinase 1B (DYRK1B, Homo sapiens, UniProt Q9Y463)

target | assay | conditions | IC50 | SMILES
Lysosomal acid glucosylceramidase (GBA1, Homo sapiens, UniProt P04062) | enzyme activity, inhibitor | – | 15 µM | CCCCCCCC(=O)N[C@H](CN1CCCC1)[C@H](O)c1ccc2c(c1)OCCO2
Protein arginine N-methyltransferase 7 (PRMT7, Homo sapiens, UniProt Q9NVM4) | enzyme activity, inhibitor, radiometric | – | < 2.4 µM | Nc1ncnc2c1ncn2[C@@H]1O[C@H](CSCCNC(=O)NCc2ccccc2)[C@@H](O)[C@H]1O
Histone acetyltransferase KAT7 (KAT7, Homo sapiens, UniProt O95251) | enzyme activity, inhibitor, radiometric | – | > 100 µM | COc1ccc(S(=O)(=O)ON=C2C=C(C)C(=O)C(C)=C2)cc1
TYMS | enzyme activity, inhibitor | – | 42 µM | NC(=O)C1CCN(C(=O)c2ccc(NCc3cnc4nc(N)nc(N)c4n3)cc2)CC1
Alpha-1D adrenergic receptor (ADRA1D, Homo sapiens, UniProt P25100) | ligand displacement, radioligand | – | > 30 µM | CCOCc1nc(O)c(-c2nnc(Cc3ccc(Cl)cn3)o2)c(O)c1-c1c(OC)cccc1OC
TYMS | enzyme activity, inhibitor, radiometric | – | 260 µM | O=C(N=Nc1c(O)[nH]c2ccccc12)c1cccs1
DHODH | enzyme activity, inhibitor, absorbance | – | > 50 µM | Cc1nc(Nc2ccc(C)c(Cl)c2)c2c(C)noc2n1
Platelet-derived growth factor receptor beta (PDGFRB, Homo sapiens, UniProt P09619) | target engagement in cells, inhibitor, BRET | – | > 10 µM | Cc1cc(Nc2cc3ncccc3c(N[C@@H]3C[C@H]4CC[C@@H](C3)N4CCC#N)n2)n[nH]1
Caspase-7 (CASP7, Homo sapiens, UniProt P55210) | enzyme activity, inhibitor | – | 0.00175 µM | CC(=O)N[C@@H](CC(=O)O)C(=O)N[C@@H](CCC(=O)O)C(=O)N[C@H](C(=O)N[C@H](C=O)CC(=O)O)C(C)C
Proteasome subunit beta type-8, chymotrypsin-like site (PSMB8, Homo sapiens, UniProt P28062) | enzyme activity, inhibitor | – | 6.7 µM | O=C1N[C@H]2n3c(cc(Br)c3Br)C(=O)N3CCC[C@]23N1 (racemic)
Glucagon receptor (GCGR, Homo sapiens, UniProt P47871) | cAMP, antagonist | – | > 20 µM | N#Cc1ccc(COc2cccc(C3CCN(Cc4nc5ccc(C(=O)O)cc5n4C[C@@H]4CCO4)CC3)n2)c(F)c1
PSMB8 | enzyme activity, inhibitor | lysate | 2.34 µM | CC(C)C[C@H](NC(=O)[C@H](Cc1ccccc1)N=[N+]=[N-])C(=O)N[C@@H](CC(C)(C)F)C(=O)N[C@H](/C=C/S(C)(=O)=O)Cc1ccc(CN)cc1
TYMS | enzyme activity, inhibitor | – | 67 µM | Nc1nc(N)c2nc(CNc3ccc(C(=O)N4CCC(C(=O)O)CC4)cc3)cnc2n1
DHODH | enzyme activity, inhibitor, absorbance | – | > 50 µM | Cc1nc(Nc2ccc(S(F)(F)(F)(F)F)cc2)c2c(C)noc2n1
Ephrin type-A receptor 1 (EPHA1, Homo sapiens, UniProt P21709) | enzyme activity, inhibitor, radiometric | – | 0.285 µM | CCn1ncc2c1-c1cnc(N)c(c1)O[C@H](C)c1cc(F)ccc1-c1nn(C)nc1C2
DHODH | enzyme activity, inhibitor, absorbance | – | > 100 µM | Cc1nc(NC2CCc3cc(Br)ccc3C2)c2c(C)noc2n1 (centres unmarked)

target | assay | conditions | IC50 | SMILES
Lysosomal acid glucosylceramidase (GBA1, Homo sapiens, UniProt P04062, R534H) | enzyme activity, inhibitor | – | 19 µM | Oc1ccc(Cl)cc1Nc1nc(NCC2CCCO2)c2ccccc2n1 (centres unmarked)
TYMS | enzyme activity, inhibitor | – | 91.9 µM | CCOC(=O)C1CCN(C(=O)c2ccc(N(CC)Cc3cnc4nc(N)nc(N)c4n3)cc2)CC1
PSMB8 | enzyme activity, inhibitor | lysate | > 10 µM | COC1CCC(C[C@H](NC(=O)[C@H](CC(C)C)NC(=O)c2cnc(C)s2)C(=O)N[C@H](/C=C/S(C)(=O)=O)Cc2ccc(CN)cc2)CC1 (some centres unmarked)
Ephrin type-B receptor 3 (EPHB3, Homo sapiens, UniProt P54753) | enzyme activity, inhibitor | – | 2.54 µM | CN1CCN(c2ccc(Nc3ncc4cc(C#N)c(=O)n(C5CCCC5)c4n3)cc2)CC1
PSMB8 | enzyme activity, inhibitor | lysate | 0.555 µM | Cc1ncc(C(=O)N[C@@H](CC2CCCC3CCCCC32)C(=O)N[C@@H](CC(C)C)C(=O)N[C@H](/C=C/S(C)(=O)=O)Cc2ccc(CN)cc2)s1 (some centres unmarked)
Prostaglandin G/H synthase 2 (PTGS2, Homo sapiens, UniProt P35354) | enzyme activity, inhibitor | – | 0.12 µM | Cc1ccc(Nc2c(-c3ccc(S(C)(=O)=O)cc3)nc3cccc(C)n23)cc1
PSMB8 | enzyme activity, inhibitor | lysate | > 10 µM | CC(C)C[C@H](NC(=O)c1ccc(-c2ccccc2)nc1)C(=O)N[C@@H](CC(C)C)C(=O)N[C@H](/C=C/S(C)(=O)=O)Cc1ccc(CN)cc1
DYRK1B | enzyme activity, inhibitor | – | 0.59 µM | Cn1cc(C2=C(c3coc4ccccc34)C(=O)NC2=O)c2cc(Br)ccc21
PSMB8 | enzyme activity, inhibitor | lysate | 0.191 µM | COc1ccc(C[C@H](NC(=O)[C@H](C)NC(=O)CN2CCOCC2)C(=O)N[C@@H](CC2CCC(C(F)(F)F)CC2)C(=O)[C@@]2(C)CO2)cc1 (some centres unmarked)
DHODH | enzyme activity, inhibitor | – | > 10 µM | CCCN(C)Cc1cc(-c2[nH]c3cccc(F)c3c(=O)c2C)ccc1Cc1ccc(OC(F)(F)F)cc1
PSMB8 | enzyme activity, inhibitor | lysate | 3.24 µM | Cc1ncc(C(=O)N[C@@H](CC(C)C)C(=O)N[C@@H](CC2CCC3CCCCC3C2)C(=O)N[C@H](/C=C/S(C)(=O)=O)Cc2ccc(CN)cc2)s1 (some centres unmarked)
Ephrin type-A receptor 7 (EPHA7, Homo sapiens, UniProt Q15375) | enzyme activity, inhibitor, radiometric | – | 0.143 µM | Cc1ccc(NC(=O)c2ccc(C)c(C(F)(F)F)c2)cc1C#Cc1nn(C2CCC(O)CC2)c2ncnc(N)c12 (centres unmarked)
PSMB8 | enzyme activity, inhibitor | lysate | 3.98 µM | COc1ccc(C[C@H](NC(=O)[C@H](C)NC(=O)CN2CCOCC2)C(=O)N[C@@H](CC2CCC(OC)CC2)C(=O)[C@@]2(C)CO2)cc1 (some centres unmarked)
DYRK1B | enzyme activity, inhibitor | – | > 10 µM | CCOc1ccc2c(-c3cc(C)nc(Nc4cc(OC)cc(C(F)(F)F)c4)n3)cnn2n1
PSMB8 | enzyme activity, inhibitor | lysate | > 10 µM | Cc1ncc(C(=O)N[C@@H](CC(C)C)C(=O)N[C@@H](CC2CCC(C3CCCCC3)CC2)C(=O)N[C@H](/C=C/S(C)(=O)=O)Cc2ccc(CN)cc2)s1 (some centres unmarked)
Multidrug resistance-associated protein 1 (ABCC1, Homo sapiens, UniProt P33527) | transporter uptake, inhibitor, radiometric | cell membranes | 12.3 µM | C=C1/C(=C\C=C2/CCC[C@]3(C)[C@@H]([C@H](C)/C=C/[C@@H](O)C4CC4)CC[C@@H]23)C[C@@H](O)C[C@@H]1O
